# Calls of active or inactive are those of the source. The calls are words filed in the database; no cut-off is given here.
# Tested on: CHO
# Test: Induction of cAMP generation in wild-type CHO cells at 10 uM
# Type: functional, cell-based
# Conditions: Cricetulus griseus
# Summary of the method: (§1)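 Test compounds at 10 µM applied to CHO cells transfected with GPR12 and, in parallel, to untransfected wild-type CHO cells, which serve as the receptor-free comparison. The read-out is cAMP production in each cell line. The assay follows literature cAMP methods.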
row,SMILES,Activity
1,CO[C@H](/C=C(\C)[C@H]1CC[C@H]2C3=CC(=O)[C@H]4CC(=CC[C@H](O)C4)[C@H]3CC[C@]12C)[C@@H](C)O,inactive
2,C/C(=C\[C@H](O)[C@H](C)O)[C@H]1CC[C@H]2C3=CC(=O)[C@H]4CC(=CC[C@H](O)C4)[C@H]3CC[C@]12C,inactive
3,C/C(=C\[C@@H](O)[C@H](C)O)[C@H]1CC[C@H]2C3=CC(=O)[C@H]4CC(=CC[C@H](O)C4)[C@H]3CC[C@]12C,inactive
4,C[C@H](O)/C=C/[C@](C)(O)[C@H]1CC[C@H]2C3=CC(=O)[C@H]4CC(=CC[C@H](O)C4)[C@H]3CC[C@@]21C,inactive
5,C[C@@H](O)/C=C/[C@](C)(O)[C@H]1CC[C@H]2C3=CC(=O)[C@H]4CC(=CC[C@H](O)C4)[C@H]3CC[C@@]21C,inactive

# Molecular target: T1, G-protein coupled receptor 12 (Homo sapiens) (UniProt P47775)
# T1 sequence (whole entry): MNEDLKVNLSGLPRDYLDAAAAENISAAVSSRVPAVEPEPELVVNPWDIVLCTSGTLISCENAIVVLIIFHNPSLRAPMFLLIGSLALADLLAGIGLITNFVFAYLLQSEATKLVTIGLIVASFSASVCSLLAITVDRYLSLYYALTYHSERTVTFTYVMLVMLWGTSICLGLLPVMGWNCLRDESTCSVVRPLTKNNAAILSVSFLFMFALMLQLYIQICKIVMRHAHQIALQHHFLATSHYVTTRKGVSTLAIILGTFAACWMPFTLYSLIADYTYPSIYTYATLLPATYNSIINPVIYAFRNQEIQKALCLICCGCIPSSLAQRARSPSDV
# Test: Activity at GPR12 expressed in CHO cells assessed as induction of cAMP production at 10 uM
# Type: functional, cell-based
# Conditions: not given
# Summary of the method: as §1
row,SMILES,Activity
1,CO[C@H](/C=C(\C)[C@H]1CC[C@H]2C3=CC(=O)[C@H]4CC(=CC[C@H](O)C4)[C@H]3CC[C@]12C)[C@@H](C)O,Active
2,C/C(=C\[C@H](O)[C@H](C)O)[C@H]1CC[C@H]2C3=CC(=O)[C@H]4CC(=CC[C@H](O)C4)[C@H]3CC[C@]12C,Active
3,C/C(=C\[C@@H](O)[C@H](C)O)[C@H]1CC[C@H]2C3=CC(=O)[C@H]4CC(=CC[C@H](O)C4)[C@H]3CC[C@]12C,Active
4,C[C@H](O)/C=C/[C@](C)(O)[C@H]1CC[C@H]2C3=CC(=O)[C@H]4CC(=CC[C@H](O)C4)[C@H]3CC[C@@]21C,Active
5,C[C@@H](O)/C=C/[C@](C)(O)[C@H]1CC[C@H]2C3=CC(=O)[C@H]4CC(=CC[C@H](O)C4)[C@H]3CC[C@@]21C,Active

# Reference: ChEMBL document CHEMBL1156545, “Unusual C25 steroid isomers with bicyclo[4.4.1]A/B rings from a volcano ash-derived fungus Penicillium citrinum” (J Nat Prod, 2008)
